Assay results as given in ChEMBL document CHEMBL1127345, “Synthesis, binding properties, and 18F labeling of fluorocarazolol, a high-affinity beta-adrenergic receptor antagonist” (J Med Chem, 1994).

Experiments:
Mus musculus [1] = assay: The in vivo tissue distribution of mouse brain without Propranolol preadministration in 60 min, value was fractional dose per fractional body weight of the organ; conditions: 1 h
Mus musculus [2] = assay: The in vivo tissue distribution of mouse liver with Propranolol preadministration in 120 min, value was fractional dose per fractional body weight of the organ; type: ADME, organism-based; conditions: 2 h
In short: (§1)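 Male CF-1 mice (25–30 g), anesthetised with 2 mg sodium pentobarbital ip 30 min before tracer. Where blocked, propranolol iv via tail vein (0.1 mL of […]; […]) about 30 min before tracer. Tracer given by tail vein, 0.1 mL at 1–2 mCi/mL. Mice killed by cervical dislocation at set times, organs weighed and counted. %ID/g × body weight/100 gives unitless uptake. Heart, brain, blood, lung, kidney, liver and bone n=5; average ± SD.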

Mus musculus [3] = assay: The in vivo tissue distribution of mouse kidney with Propranolol administration after 90 min, value was fractional dose per fractional body weight of the organ; type: ADME, organism-based; conditions: 1.5 h
In short: as §1

Mus musculus [4] = assay: The in vivo tissue distribution of mouse heart without Propranolol preadministration in 90 min, value was fractional dose per fractional body weight of the organ; conditions: 1.5 h
Mus musculus [5] = assay: The in vivo tissue distribution of mouse liver with Propranolol administration after 40 min, value was fractional dose per fractional body weight of the organ; type: ADME, organism-based
In short: (§2)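 Male CF-1 mice (25–30 g), given 2 mg sodium pentobarbital ip 30 min before tracer. Blocked groups received propranolol iv by tail vein, 0.1 mL of 1 mg/mL. About 30 min later, 0.1 mL of [18F]tracer (1–2 mCi/mL) was injected by tail vein. Mice were killed by cervical dislocation at set times, and organs were weighed and counted. Uptake is %ID/g × body weight/100, average ± SD; n=5 for heart, brain, blood, lung, kidney, liver and bone.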

Mus musculus [6] = assay: The in vivo tissue distribution of mouse liver without Propranolol preadministration in 90 min, value was fractional dose per fractional body weight of the organ; conditions: 1.5 h
Mus musculus [7] = assay: The in vivo tissue distribution of mouse liver without Propranolol preadministration in 10 min, value was fractional dose per fractional body weight of the organ
Mus musculus [8] = assay: The in vivo tissue distribution of mouse lung with Propranolol administration after 20 min, value was fractional dose per fractional body weight of the organ; type: ADME, organism-based
In short: as §2

Mus musculus [9] = assay: The in vivo tissue distribution of mouse brain without Propranolol preadministration in 20 min, value was fractional dose per fractional body weight of the organ
Mus musculus [10] = assay: The in vivo tissue distribution of mouse blood without Propranolol preadministration in 20 min, value was fractional dose per fractional body weight of the organ
Mus musculus [11] = assay: The in vivo tissue distribution of mouse lung with Propranolol administration after 180 min, value was fractional dose per fractional body weight of the organ; type: ADME, organism-based; conditions: 3 h
In short: as §1

Mus musculus [12] = assay: The in vivo tissue distribution of mouse kidney without Propranolol preadministration in 10 min, value was fractional dose per fractional body weight of the organ
Mus musculus [13] = assay: The in vivo tissue distribution of mouse heart with Propranolol administration after 120 min, value was fractional dose per fractional body weight of the organ; type: ADME, organism-based; conditions: 2 h
In short: as §2

Mus musculus [14] = assay: The in vivo tissue distribution of mouse brain without Propranolol preadministration in 10 min, value was fractional dose per fractional body weight of the organ
Mus musculus [15] = assay: The in vivo tissue distribution of mouse heart with Propranolol administration after 40 min, value was fractional dose per fractional body weight of the organ; type: ADME, organism-based
In short: as §1

Mus musculus [16] = assay: The in vivo tissue distribution of mouse brain with Propranolol preadministration in 90 min, value was fractional dose per fractional body weight of the organ; type: ADME, organism-based; conditions: 1.5 h
In short: as §1

Mus musculus [17] = assay: The in vivo tissue distribution of mouse brain without Propranolol preadministration in 120 min, value was fractional dose per fractional body weight of the organ; conditions: 2 h
Mus musculus [18] = assay: The in vivo tissue distribution of mouse brain with Propranolol administration after 120 min, value was fractional dose per fractional body weight of the organ; type: ADME, organism-based; conditions: 2 h
In short: as §2

Mus musculus [19] = assay: The in vivo tissue distribution of mouse brain with Propranolol administration after 40 min, value was fractional dose per fractional body weight of the organ; type: ADME, organism-based
In short: as §1

Mus musculus [20] = assay: The in vivo tissue distribution of mouse bone with Propranolol administration after 40 min, value was fractional dose per fractional body weight of the organ; type: ADME, organism-based, Bone element
In short: as §1

Mus musculus [21] = assay: The in vivo tissue distribution of mouse liver with Propranolol administration after 180 min, value was fractional dose per fractional body weight of the organ; type: ADME, organism-based; conditions: 3 h
In short: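 Male CF-1 mice (25–30 g) anaesthetised with 2 mg sodium pentobarbital ip; blocked group given 0.1 mL of […] propranolol iv via tail vein (200 μg, 6.6 mg/kg), tracer 30 min later. 0.1 mL of 1–2 mCi/mL [18F]-labelled enantiomer iv via tail vein; killed by cervical dislocation, organs weighed and counted against weighed standards. %ID/g × body weight/100 gives unitless uptake; five mice per point (heart, blood, lung, kidney, liver, bone); mean ± SD.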

Mus musculus [22] = assay: The in vivo tissue distribution of mouse bone with Propranolol preadministration in 60 min, value was fractional dose per fractional body weight of the organ; type: ADME, organism-based, Bone element; conditions: 1 h
In short: as §1

Mus musculus [23] = assay: The in vivo tissue distribution of mouse heart with Propranolol administration after 60 min, value was fractional dose per fractional body weight of the organ; type: ADME, organism-based; conditions: 1 h
In short: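 Male CF-1 mice, 25–30 g, anesthetized with 2 mg sodium pentobarbital ip. Propranolol pretreatment was 0.1 mL of 1 mg/mL iv by tail vein. About 30 min later, 0.1 mL of 1–2 mCi/mL [18F]tracer was given by tail vein. Mice were killed by cervical dislocation at set times. Organs were weighed and counted against weighed dose standards. %ID/g × body weight/100 gave fractional dose per fractional body weight. Blood and heart n=5.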

Mus musculus [24] = assay: The in vivo tissue distribution of mouse lung without Propranolol preadministration in 20 min, value was fractional dose per fractional body weight of the organ
Mus musculus [25] = assay: The in vivo tissue distribution of mouse bone with Propranolol administration after 10 min, value was fractional dose per fractional body weight of the organ; type: ADME, organism-based, Bone element
In short: as §1

Mus musculus [26] = assay: The in vivo tissue distribution of mouse kidney without Propranolol preadministration in 120 min, value was fractional dose per fractional body weight of the organ; conditions: 2 h
Mus musculus [27] = assay: The in vivo tissue distribution of mouse bone without Propranolol preadministration in 120 min, value was fractional dose per fractional body weight of the organ; conditions: 2 h
Mus musculus [28] = assay: The in vivo tissue distribution of mouse brain with Propranolol administration after 60 min, value was fractional dose per fractional body weight of the organ; type: ADME, organism-based; conditions: 1 h
In short: as §1

Mus musculus [29] = assay: The in vivo tissue distribution of mouse kidney with Propranolol administration after 120 min, value was fractional dose per fractional body weight of the organ; type: ADME, organism-based; conditions: 2 h
In short: as §1

Mus musculus [30] = assay: The in vivo tissue distribution of mouse heart without Propranolol preadministration in 60 min, value was fractional dose per fractional body weight of the organ; conditions: 1 h

Row | SMILES | Dose/organ (Mus musculus [1]) | Dose/organ (Mus musculus [2]) | Dose/organ (Mus musculus [3]) | Dose/organ (Mus musculus [4]) | Dose/organ (Mus musculus [5]) | Dose/organ (Mus musculus [6]) | Dose/organ (Mus musculus [7]) | Dose/organ (Mus musculus [8]) | Dose/organ (Mus musculus [9]) | Dose/organ (Mus musculus [10]) | Dose/organ (Mus musculus [11]) | Dose/organ (Mus musculus [12]) | Dose/organ (Mus musculus [13]) | Dose/organ (Mus musculus [14]) | Dose/organ (Mus musculus [15]) | Dose/organ (Mus musculus [16]) | Dose/organ (Mus musculus [17]) | Dose/organ (Mus musculus [18]) | Dose/organ (Mus musculus [19]) | Dose/organ (Mus musculus [20]) | also measured
1 | CC(C[18F])NC[C@H](O)COc1cccc2[nH]c3ccccc3c12 (stereo not given in full) | 0.81 | 0.96 | 0.92 | 0.61 | 1.66 | 1.09 | 3.55 | 3.26 | 0.95 | 0.71 | 0.72 | 4.18 | 0.15 | 1.18 | 0.51 | 0.8 | 0.64 | 0.11 | 0.64 | 0.64 | Dose/organ (Mus musculus [21]): 0.59; Dose/organ (Mus musculus [22]): 0.72; Dose/organ (Mus musculus [23]): 0.29; Dose/organ (Mus musculus [24]): 7.46; Dose/organ (Mus musculus [25]): 0.72; Dose/organ (Mus musculus [26]): 0.83; Dose/organ (Mus musculus [27]): 1.08; Dose/organ (Mus musculus [28]): 0.25; Dose/organ (Mus musculus [29]): 0.38; Dose/organ (Mus musculus [30]): 0.61
2 | CC(C[18F])NC[C@@H](O)COc1cccc2[nH]c3ccccc3c12 (stereo not given in full) | 0.37 | 0.94 | 1.57 | 0.46 | 2.11 | 1.25 | 3.08 | 3.87 | 0.66 | 0.75 | 0.26 | 4.6 | 0.27 | 0.82 | 0.73 | 0.35 | 0.2 | 0.12 | 0.9 | 0.83 | Dose/organ (Mus musculus [21]): 0.5; Dose/organ (Mus musculus [22]): 1.08; Dose/organ (Mus musculus [23]): 0.57; Dose/organ (Mus musculus [24]): 5.1; Dose/organ (Mus musculus [25]): 0.67; Dose/organ (Mus musculus [26]): 1; Dose/organ (Mus musculus [27]): 0.78; Dose/organ (Mus musculus [28]): 0.62; Dose/organ (Mus musculus [29]): 0.63; Dose/organ (Mus musculus [30]): 0.56
